Assay results taken from ChEMBL document CHEMBL3758165, “In vitro interactions between anidulafungin and nonsteroidal anti-inflammatory drugs on biofilms of Candida spp” (2016).

Tests used:
Type in all cases: functional
[1] = tested on: Meyerozyma guilliermondii; assay: Antibiofilm activity against Candida guilliermondii a83 by two dimensional checkerboard dilution method in presence of diclofenac
Procedure, shortened: (§1)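 Biofilms were grown on PVC disks from 2 ml of a 1·10^6 cfu/ml cell suspension. Adhesion ran 1.5 h at 37 °C with shaking at 100 rpm. Disks were PBS-washed, then matured 48 h at 37 °C in RPMI 1640 (MOPS, pH 7). Biofilms were washed again and given 24 h at 37 °C of anidulafungin/NSAID checkerboard combinations (NSAID final 0.1 µM–100 mM). Read-out was XTT-menadione (2 h, 37 °C, 490 nm). SMIC was defined as 50% reduction versus drug-free control, from which FICI was calculated. Triplicates were run on different days.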

[2] = tested on: Candida albicans; assay: Antibiofilm activity against Candida albicans ATCC 24433 after 48 hrs by XTT reduction assay relative to control; design: scale not given: the % may be the effect or the level left
Procedure, shortened: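 Biofilms grown on autoclaved PVC disks: 1·10^6 cfu ml-1 cells, adhesion 1.5 h at 37 °C shaking 100 rpm, PBS wash, then 48 h at 37 °C in RPMI 1640 (MOPS, pH 7). Metabolic activity read by XTT–menadione reduction, 2 h at 37 °C, supernatant formazan at 490 nm, relative to drug-free control; triplicate on different days.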

[3] = tested on: Candida albicans; assay: Antibiofilm activity against Candida albicans ATCC 24433 assessed as fractional inhibitory concentration by two dimensional checkerboard dilution method in presence of aspirin
Procedure, shortened: (§2)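 Preformed 48 h disk biofilms (RPMI 1640, MOPS pH 7, 37 °C), PBS-washed, exposed 24 h at 37 °C on rocker to two-dimensional checkerboard of anidulafungin plus NSAID in RPMI; NSAID final 0.1 µM to 100 mM. XTT reduction at 490 nm; SMIC = combination giving 50% metabolic reduction versus drug-free control; FIC index calculated; triplicate on different days.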

[4] = tested on: Meyerozyma guilliermondii; assay: Antibiofilm activity against Candida guilliermondii a410 assessed as fractional inhibitory concentration by two dimensional checkerboard dilution method in presence of ibuprofen; procedure, shortened: as §1
[5] = tested on: Candida albicans; assay: Antibiofilm activity against Candida albicans ATCC 10231 assessed as fractional inhibitory concentration by two dimensional checkerboard dilution method in presence of aspirin; procedure, shortened: as §2
[6] = tested on: Meyerozyma guilliermondii; assay: Antibiofilm activity against Candida guilliermondii ATCC 6260 assessed as fractional inhibitory concentration by two dimensional checkerboard dilution method in presence of diclofenac; procedure, shortened: as §2
[7] = tested on: Meyerozyma guilliermondii; assay: Antibiofilm activity against Candida guilliermondii a410 by two dimensional checkerboard dilution method
Procedure, shortened: (§3)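 Biofilms grown on sterilized PVC disks: 1·10^6 cfu/ml Candida cells adhered for 1.5 h at 37 °C with shaking, washed with PBS, then matured 48 h at 37 °C in RPMI 1640 (MOPS, pH 7). Preformed biofilms were washed and exposed to drug, alone or in two-dimensional checkerboard combination, in RPMI 1640 for 24 h at 37 °C on a rocker.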

[8] = tested on: Nakaseomyces glabratus; assay: Antibiofilm activity against Candida glabrata ATCC 15126 assessed as fractional inhibitory concentration by two dimensional checkerboard dilution method in presence of aspirin; procedure, shortened: as §2
[9] = tested on: Candida albicans; assay: Antibiofilm activity against Candida albicans 17a18 by two dimensional checkerboard dilution method in presence of diclofenac; procedure, shortened: as §2
[10] = tested on: Nakaseomyces glabratus; assay: Antibiofilm activity against Candida glabrata 18a10 by two dimensional checkerboard dilution method in presence of aspirin; procedure, shortened: as §2
[11] = tested on: Nakaseomyces glabratus; assay: Antibiofilm activity against Candida glabrata ATCC 15126 assessed as fractional inhibitory concentration by two dimensional checkerboard dilution method in presence of diclofenac; procedure, shortened: as §2
[12] = tested on: Meyerozyma guilliermondii; assay: Antibiofilm activity against Candida guilliermondii a83 assessed as fractional inhibitory concentration by two dimensional checkerboard dilution method in presence of aspirin; procedure, shortened: as §1
[13] = tested on: Meyerozyma guilliermondii; assay: Antibiofilm activity against Candida guilliermondii a410 by two dimensional checkerboard dilution method in presence of aspirin; procedure, shortened: as §1
[14] = tested on: Candida albicans; assay: Antibiofilm activity against Candida albicans ATCC 24433 assessed as fractional inhibitory concentration by two dimensional checkerboard dilution method in presence of diclofenac; procedure, shortened: as §2
[15] = tested on: Candida albicans; assay: Antibiofilm activity against Candida albicans 17a18 assessed as fractional inhibitory concentration by two dimensional checkerboard dilution method in presence of aspirin; procedure, shortened: as §2
[16] = tested on: Nakaseomyces glabratus; assay: Potentiation of anidulafungin-induced antibiofilm activity against Candida glabrata 18a10 at 0.1 uM to 100 mM after 48 hrs by XTT reduction assay relative to control; design: scale not given: the % may be the effect or the level left; procedure, shortened: as §3
[17] = tested on: Meyerozyma guilliermondii; assay: Antibiofilm activity against Candida guilliermondii a410 assessed as fractional inhibitory concentration by two dimensional checkerboard dilution method in presence of anidulafungin
Procedure, shortened: (§4)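 Biofilms grown on PVC disks: 1·10^6 cfu/ml in RPMI 1640 (MOPS, pH 7), 1.5 h adhesion at 37 °C with shaking, PBS wash, 48 h maturation at 37 °C. Preformed biofilms exposed 24 h at 37 °C to anidulafungin/NSAID checkerboard combinations in RPMI. XTT-menadione reduction read at 490 nm. SMIC = 50% metabolic reduction versus drug-free control. Triplicate runs on different days; FIC index calculated.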

[18] = tested on: Meyerozyma guilliermondii; assay: Antibiofilm activity against Candida guilliermondii ATCC 6260 assessed as fractional inhibitory concentration by two dimensional checkerboard dilution method in presence of anidulafungin; procedure, shortened: as §4
[19] = tested on: Candida albicans; assay: Antibiofilm activity against Candida albicans ATCC 24433 at 1 mM after 24 hrs by XTT reduction assay relative to control; design: scale not given: the % may be the effect or the level left; procedure, shortened: as §3
[20] = tested on: Nakaseomyces glabratus; assay: Antibiofilm activity against Candida glabrata ATCC 15126 assessed as fractional inhibitory concentration by two dimensional checkerboard dilution method in presence of anidulafungin; procedure, shortened: as §4
[21] = tested on: Nakaseomyces glabratus; assay: Antibiofilm activity against Candida glabrata 18a10 assessed as fractional inhibitory concentration by two dimensional checkerboard dilution method in presence of anidulafungin; procedure, shortened: as §4
[22] = tested on: Candida albicans; assay: Antibiofilm activity against Candida albicans ATCC 90028 at 1 mM after 24 hrs by XTT reduction assay relative to control; design: scale not given: the % may be the effect or the level left; procedure, shortened: as §3
[23] = tested on: Candida albicans; assay: Antibiofilm activity against Candida albicans ATCC 10231 at 0.1 uM to 100 mM after 48 hrs by XTT reduction assay relative to control; design: scale not given: the % may be the effect or the level left; procedure, shortened: as §3
[24] = tested on: Meyerozyma guilliermondii; assay: Antibiofilm activity against Candida guilliermondii ATCC 6260 by two dimensional checkerboard dilution method in presence of anidulafungin; procedure, shortened: as §3
[25] = tested on: Nakaseomyces glabratus; assay: Antibiofilm activity against Candida glabrata ATCC 15126 by two dimensional checkerboard dilution method in presence of anidulafungin; procedure, shortened: as §3
[26] = tested on: Candida albicans; assay: Potentiation of anidulafungin-induced antibiofilm activity against Candida albicans ATCC 24433 at 0.1 uM to 100 mM after 48 hrs by XTT reduction assay relative to control; design: scale not given: the % may be the effect or the level left; procedure, shortened: as §3
[27] = tested on: Meyerozyma guilliermondii; assay: Antibiofilm activity against Candida guilliermondii a83 by two dimensional checkerboard dilution method in presence of anidulafungin; procedure, shortened: as §3
[28] = tested on: Candida albicans; assay: Antibiofilm activity against Candida albicans ATCC 24433 at 0.1 uM to 100 mM after 48 hrs by XTT reduction assay relative to control; design: scale not given: the % may be the effect or the level left; procedure, shortened: as §3
[29] = tested on: Candida albicans; assay: Antibiofilm activity against Candida albicans ATCC 90028 at 0.1 uM to 100 mM after 48 hrs by XTT reduction assay relative to control; design: scale not given: the % may be the effect or the level left; procedure, shortened: as §3
[30] = tested on: Meyerozyma guilliermondii; assay: Antibiofilm activity against Candida guilliermondii ATCC 6260 at 0.1 uM to 100 mM after 48 hrs by XTT reduction assay relative to control; design: scale not given: the % may be the effect or the level left; procedure, shortened: as §3
[31] = tested on: Meyerozyma guilliermondii; assay: Antibiofilm activity against Candida guilliermondii a410 at 0.2 mM after 24 hrs by XTT reduction assay relative to control; design: scale not given: the % may be the effect or the level left; procedure, shortened: as §3

| Compound | MIC [7] | Activity [16] [%] | Ratio [17] | Ratio [18] | Ratio [20] | Ratio [21] | Activity [22] [%] | Activity [23] [%] | MIC [24] [µM] | MIC [25] [µM] | Activity [26] [%] | MIC [27] [µM] | Activity [28] [%] | further results |
| --- | --- | --- | --- | --- | --- | --- | --- | --- | --- | --- | --- | --- | --- | --- |
| CCCCCOc1ccc(-c2ccc(-c3ccc(C(=O)N[C@@H]4C[C@@H](O)[C@@H](O)NC(=O)[C@@H]5[C@@H](O)[C@@H](C)CN5C(=O)[C@H]([C@@H](C)O)NC(=O)[C@H]([C@H](O)[C@@H](O)c5ccc(O)cc5)NC(=O)[C@@H]5C[C@@H](O)CN5C(=O)[C@H]([C@H](C)O)NC4=O)cc3)cc2)cc1 | 2 µg/mL | – | – | – | – | – | – | – | – | – | – | – | – | MIC [1]: 0.2 µg/mL; Activity [2]: 25.06%; Ratio [3]: 0.05; Ratio [4]: 0.2; Ratio [5]: 0.05; Ratio [6]: 0.05; Ratio [8]: 0.05; MIC [9]: 0.1 µg/mL; MIC [10]: 0.1 µg/mL; Ratio [11]: 0.1; Ratio [12]: 0.05; MIC [13]: 0.1 µg/mL; Ratio [14]: 0.05; Ratio [15]: 0.05 |
| CC(=O)Oc1ccccc1C(=O)O [ASPIRIN] | 1000 µM | 48.58 | 0.1 | 0.1 | 0.05 | 0.05 | 44.72 | 49.21 | 100 | 10 | 56.14 | 10 | – | Activity [19]: 48.75% |
| O=C([O-])Cc1ccccc1Nc1c(Cl)cccc1Cl.[Na+] [DICLOFENAC SODIUM] | 100000 µM | 58.66 | 0.4 | 0.4 | 0.2 | 0.2 | – | 53.57 | 40000 | 20000 | 65.24 | 20000 | 50.25 | Activity [29]: 51.15%; Activity [30]: 60.98% |
| CC(C)Cc1ccc(C(C)C(=O)O)cc1 (stereo not given) [IBUPROFEN] | 200 µM | 62.33 | 0.1 | 0.1 | 0.2 | 0.2 | 25.62 | – | 20 | 40 | 60.14 | 40 | 22.45 | Activity [31]: 53.24% |
